Compounds with a hit are over-represented: about 3.1% of the library has one in this group of screens.
PP1 inh: PP1-alpha phosphatase inhibitors, primary screen, counter-screen for PP5 inhibitor project, biochemical, fluorescence, OMFP substrate, single point; 320,000 tested, 0.9% active; purified PP1alpha; inhibition, % at 6.7 µM;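 active means inhibition above the mean inhibition of all tested compounds plus 3 SD, computed separately for each screening campaign, cut at about 15% in these data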
Target sequence (P62136 whole entry, looked up): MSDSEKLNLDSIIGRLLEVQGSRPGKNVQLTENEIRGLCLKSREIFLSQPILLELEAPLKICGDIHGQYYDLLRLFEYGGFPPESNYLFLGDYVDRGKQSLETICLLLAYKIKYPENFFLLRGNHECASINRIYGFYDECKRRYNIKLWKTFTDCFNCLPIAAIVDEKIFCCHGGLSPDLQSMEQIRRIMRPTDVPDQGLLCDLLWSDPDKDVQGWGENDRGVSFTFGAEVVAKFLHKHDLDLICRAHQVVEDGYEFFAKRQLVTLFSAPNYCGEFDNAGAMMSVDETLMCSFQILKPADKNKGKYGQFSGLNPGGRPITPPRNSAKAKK
core dimer inh: inhibitors of HCV core protein dimerization, primary screen, biochemical, TR-FRET, high-throughput; 300,000 tested, 0.33% active; TR-FRET GST/Flag-core106 dimerization, 1536-well; inhibition, % at 5 µM;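 active means inhibition above the mean of all tested compounds plus 3 SD, set per screening campaign, cut at about 45% in these data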
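Assay system: GST-tagged and Flag-tagged HCV core protein residues 1-106 / Times: compound-protein-antibody incubation 4 h at 22.5 °C / Signal: time-resolved FRET, ex 340 nm, em 617 and 671 nm / Evaluation: % inhibition based on acceptor/donor emission ratio / Benchmarks: wells lacking GST-core106 and wells with excess unlabelled core106 / Repeats: singlicate, one well per compound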
Fh CTSL1 inh: Fasciola hepatica cathepsin L1 inhibitors, primary screen, counter-screen for PFM18AAP inhibitor project, biochemical, QFRET, fluorogenic peptide substrate. recombinant F. hepatica cathepsin L1, Z-Leu-Arg-MCA fluorescence. inhibition, % at 5.96 µM. 300,000 tested, 0.49% active;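 active means inhibition above the mean of all tested compounds plus 3 SD, set per screening campaign, cut at about 17% in these data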
Myeloid diff MLP: induction of myeloid progenitor differentiation, primary screen, cell-based, flow cytometry, MLPCN library | ER-HoxA9 myeloid progenitors, lysozyme-GFP differentiation | calls only at 10 µM | 360,000 tested, 1% active | AID 624256, 2012;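 active means normalized GFP-positive differentiation at or above the plate's own cutoff, the solvent-only control mean plus 3 SD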;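 further: cells exposed to compound for four days before flow analysis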
PP5 primary: PP5 phosphatase inhibitors, primary screen, biochemical, fluorescence. purified PP5c, OMFP substrate fluorescence. AID 1987, 2009. Serine/threonine-protein phosphatase 5 (Homo sapiens), P53041. inhibition, % at 6.7 µM. 320,000 tested, 0.18% active;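 active means inhibition above the campaign's mean inhibition across all tested compounds plus 3 SD, cut at about 9.5% in these data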
NadD block: inhibitors of S. aureus NadD, primary screen, biochemical, colorimetric, uHTS; Nicotinate-nucleotide adenylyltransferase NadD (Staphylococcus aureus N315); purified NadD enzyme, colorimetric absorbance read-out; inhibition, % at 20 µM; 360,000 tested, 0.78% active; AID 602399, 2012; in the data active means inhibition above about 26%
Of the large screens only hits and unclear results are named; the others gave an inactive call.

COCCCNC(=O)c1ccc2sc(C3=C[C@@H](O)[C@@H](O)[C@@H](CO)O3)nc2c1	none (no result: PP1 inh, core dimer inh, Fh CTSL1 inh, PP5 primary)
CC[C@@H](C)[C@H](NC(=O)OC(C)(C)C)c1nnc(S(=O)(=O)Cc2cc(C)ccc2C)o1	Fh CTSL1 inh 76
CC(=O)c1cccc(NC(=O)c2c(-c3c(F)cccc3Cl)noc2C)c1	none (no result: core dimer inh, Fh CTSL1 inh)
O=C(Nc1ccccc1)OCCN1CCOCC1	none (no result: PP1 inh, core dimer inh, Fh CTSL1 inh, PP5 primary)
CC1=NN(c2ccccc2)C(=O)C1N=Nc1ccc(S(N)(=O)=O)cc1 (stereo not given)	Fh CTSL1 inh 19
CCCC(C)c1nnc(NC(=O)COc2ccc3c(c2)OCO3)s1 (stereo not given)	PP1 inh 16.5
COc1ccc(S(=O)(=O)Cc2ccc(C(=O)NCc3cccs3)o2)cc1	none
O=C1C(=O)c2ccc(-c3ccccc3)cc2-c2ccccc21	Fh CTSL1 inh 109 (no result: Myeloid diff MLP)
CC(C)c1nnc(NC(=O)COc2ccc3c(c2)OCO3)s1	none
Cc1ccc(S(=O)(=O)NCCNc2ccc(Br)c(C)c2)cc1	none (no result: PP1 inh, core dimer inh, Fh CTSL1 inh, PP5 primary)
Cc1ccc(NC(=O)CN2C(=O)S/C(=C\c3ccc(-c4cccc(C(=O)O)c4C)o3)C2=O)cc1C	NadD block 35 (no result: PP1 inh, core dimer inh, Fh CTSL1 inh, PP5 primary)
O=C(CSc1ncnc2nc[nH]c12)N1CCN(c2ccccc2)CC1	Myeloid diff MLP active
Cc1ccc(S(=O)(=O)N2CCCCC2)cc1NC(=O)C1COc2ccccc2O1 (stereo not given)	none (no result: PP1 inh, core dimer inh, Fh CTSL1 inh, PP5 primary)
CC(C)CN(CCNC(=O)CN1C(=O)COc2ccc(S(=O)(=O)N3CCC(C)CC3)cc21)CC(C)C	Fh CTSL1 inh 20
O=C(c1ccc2c(c1)CCC2)N1CCN(Cc2c(F)cccc2Cl)CC1	none (no result: PP1 inh, core dimer inh, Fh CTSL1 inh, PP5 primary)
O=C(Nc1ccc2c3c(cccc13)CC2)c1ccco1	Myeloid diff MLP active
Cc1ccc(C)c(S(=O)(=O)N2CCCC2CNC(=O)C(=O)NCCc2ccco2)c1 (stereo not given)	none
COc1ccc(CNC(=O)CN(C(=O)CCC(=O)Nc2nccs2)c2ccccc2C)cc1	none
COc1ccc(Nc2cc(C)nc(NCc3ccccc3)n2)cc1	Myeloid diff MLP inconclusive
CCSC1=N/C(=C\C=C2/Oc3ccccc3N2CC)C(=O)S1	Myeloid diff MLP active
COc1cc(OC)cc(C(=O)Nn2c(C)nc3ccccc3c2=O)c1	none
CC1(OC(=O)C2CCCC2)C(=O)C=C2C=C(c3ccsc3)N(Cc3ccco3)C=C2C1=O (stereo not given)	Fh CTSL1 inh 22
C=CCn1c(NCc2ccc(OC)cc2O)nc2ccccc21	none
CC(C)(C)S(=O)N1Cc2cc(C(=O)NCc3ccc(Oc4ccccc4)cc3)nc(-c3cccc(-c4cc5ccccc5o4)c3)c2[C@@H]1CCO (stereo not given in full)	NadD block 32 (no result: PP1 inh, core dimer inh, Fh CTSL1 inh, PP5 primary)
COc1ccc(C(c2sc3nc(C)nn3c2O)N2CCN(CCO)CC2)cc1OC (stereo not given)	Myeloid diff MLP active
COc1cc(NC(=S)N2CCN(C/C=C/c3ccccc3)CC2)cc(OC)c1	Myeloid diff MLP active
O=C(NC1CCCCC1)c1nc(C2CCNCC2)oc1-c1ccccc1	none (no result: PP1 inh, core dimer inh, Fh CTSL1 inh, PP5 primary)
CSc1nsc(/C=C/Nc2ccc(F)cc2)c1C#N	Myeloid diff MLP active
CC(C)=CCSc1nnc([C@@H](NC(=O)OC(C)(C)C)C(C)C)o1	Fh CTSL1 inh 36
FC(F)(F)c1nnc(-c2ccccc2)nc1Sc1ccccc1	none (no result: Myeloid diff MLP)
COC(=O)[C@@]12CCCCN1[C@H](c1ccc(-c3ccc(OC)cc3)cc1)[C@H]1C(=O)N(C)C(=O)[C@H]12	Myeloid diff MLP active
O=C(CCl)Nc1ccc(N2CCCCCC2)cc1	Fh CTSL1 inh 21, Myeloid diff MLP inconclusive
Cc1c(Cl)ccc(S(=O)(=O)N2CCN(C)CC2)c1Cl	none (no result: PP1 inh, core dimer inh, Fh CTSL1 inh, PP5 primary)
CSCCC(NC(=O)c1ccccc1Br)C(=O)N1CCN(C/C=C/c2ccccc2)CC1 (stereo not given)	none (no result: PP1 inh, core dimer inh, Fh CTSL1 inh, PP5 primary)
NS(=O)(=O)c1ccc(NS(=O)(=O)c2ccc(C3CNC(=O)C3)cc2)cc1 (stereo not given)	none
COc1ccccc1OCCOCCOc1ccc(C)cc1Br	Myeloid diff MLP active
COc1cc2c3nnc(-c4ccc(F)cc4)c-3cn(Cc3ccccc3F)c2cc1OC	Myeloid diff MLP active (no result: PP1 inh, core dimer inh, Fh CTSL1 inh, PP5 primary)
